Reference: ChEMBL document CHEMBL1126317, “2-(aminoalkyl)-5-nitropyrazolo[3,4,5-kl]acridines, a new class of anticancer agents” (1992)
The source made the active and inactive calls. No cut-off for these calls is given here.

Columns and labels:
L1210 [1] = experiment: In vitro antitumor activity against L1210 leukemia cell line.; type: functional; conditions: Mus musculus, read-out: ID50 (the source's name)
Mus musculus [2] = experiment: In vivo antitumor activity of the compound(ip, 12.5 mg/kg for 5 days) against CD2F1 mice implanted intraperitoneally with P388 leukemia cells.; type: functional; conditions: route intraperitoneal
Mus musculus [3] = experiment: In vivo antitumor activity of the compound(ip, 25 mg/kg for 5 days) against CD2F1 mice implanted intraperitoneally with P388 leukemia cells.; type: functional; conditions: route intraperitoneal
Mus musculus [4] = experiment: In vivo antitumor activity of the compound(ip, 3.12 mg/kg for 5 days) against CD2F1 mice implanted intraperitoneally with P388 leukemia cells; Day 30 survivors=2/6; type: functional; conditions: route intraperitoneal
Mus musculus [5] = experiment: In vivo antitumor activity of the compound(ip, 3.12 mg/kg for 5 days) against CD2F1 mice implanted intraperitoneally with P388 leukemia cells.; type: functional; conditions: route intraperitoneal
HCT-8 = experiment: In vitro antitumor activity against HCT-8 colon cancer cell line.; type: functional; conditions: Homo sapiens, read-out: ID50 (the source's name)
Mus musculus [6] = experiment: In vivo antitumor activity of the compound(ip, 50 mg/kg for 5 days) against CD2F1 mice implanted intraperitoneally with P388 leukemia cells.; type: functional; conditions: route intraperitoneal
[7] = Ratio of the ID50's showing antitumor activity against HCT-8 and L1210 leukemia cell lines.; type: functional
Summary of the method: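 Ratio taken as ID50 in HCT-8 cells divided by ID50 in L1210 cells, both ID50s expressed as molar concentrations.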

Mus musculus [8] = experiment: In vivo antitumor activity of the compound(ip, 100 mg/kg for 5 days) against CD2F1 mice implanted intraperitoneally with P388 leukemia cells.; type: functional; conditions: route intraperitoneal
Mus musculus [9] = experiment: In vivo antitumor activity of the compound(ip, 12.5 mg/kg for 5 days) against CD2F1 mice implanted intraperitoneally with P388 leukemia cells; Day 30 survivors=1/6; type: functional; conditions: route intraperitoneal
Mus musculus [10] = experiment: In vivo antitumor activity of the compound(ip, 6.25 mg/kg for 5 days) against CD2F1 mice implanted intraperitoneally with P388 leukemia cells; Day 30 survivors=1/6; type: functional; conditions: route intraperitoneal
Mus musculus [11] = experiment: In vivo antitumor activity of the compound(ip, 6.25 mg/kg for 5 days) against CD2F1 mice implanted intraperitoneally with P388 leukemia cells.; type: functional; conditions: route intraperitoneal
L1210 [12] = experiment: In vitro antitumor activity against L1210 leukemia cell line; IA= Inactive; type: functional, cell-based; conditions: Mus musculus
Mus musculus [13] = experiment: In vivo antitumor activity of the compound(ip, 25 mg/kg for 5 days) against CD2F1 mice implanted intraperitoneally with P388 leukemia cells; Day 30 survivors=2/6; type: functional; conditions: route intraperitoneal
Mus musculus [14] = experiment: In vivo antitumor activity of the compound(ip, 3.12 mg/kg for 5 days) against CD2F1 mice implanted intraperitoneally with P388 leukemia cells; Day 30 survivors=3/6; type: functional; conditions: route intraperitoneal

SMILES: CCCCOc1ccc2c(c1)-c1nn(CCNCCO)c3ccc([N+](=O)[O-])c(c13)N2.CS(=O)(=O)O
- IC50 (L1210 [1]): 650 nM
- T/C (Mus musculus [2]): 175%

SMILES: CN(C)CCN1Nc2c3cc(N(C)C)ccc3nc3c([N+](=O)[O-])ccc1c23.CS(=O)(=O)O
- T/C (Mus musculus [3]): 189%
- IC50 (L1210 [1]): 600 nM

SMILES: CN(C)CCN1Nc2c3cc(O)ccc3nc3c([N+](=O)[O-])ccc1c23.CS(=O)(=O)O
- Activity (Mus musculus [4]): 2
- T/C (Mus musculus [5]): 228%
- IC50 (L1210 [1]): 2.7 nM

SMILES: CCN(CC)CCN1Nc2c3cc(SC)ccc3nc3c([N+](=O)[O-])ccc1c23.CS(=O)(=O)O
- IC50 (HCT-8): 350 nM
- T/C (Mus musculus [6]): 114%
- Ratio [7]: 0.32
- IC50 (L1210 [1]): 1100 nM

SMILES: CCN(CC)CCN1Nc2c3cc(C)ccc3nc3c([N+](=O)[O-])ccc1c23.CS(=O)(=O)O
- T/C (Mus musculus [8]): 136%
- IC50 (L1210 [1]): 860 nM

SMILES: Cc1ccc2c(c1)-c1nn(CCNCCO)c3ccc([N+](=O)[O-])c(c13)N2.Cl
- T/C (Mus musculus [6]): 115%

SMILES: CCOc1ccc2c(c1)-c1nn(CCN(C)C)c3ccc([N+](=O)[O-])c(c13)N2.CS(=O)(=O)O
- Activity (Mus musculus [9]): 1

SMILES: CCN(CC)CCN1Nc2c3c(OC)cc(OC)cc3nc3c([N+](=O)[O-])ccc1c23.CS(=O)(=O)O
- T/C (Mus musculus [6]): 94%
- IC50 (L1210 [1]): 490 nM

SMILES: COc1ccc2c(c1)-c1nn(CCNCCO)c3ccc([N+](=O)[O-])c(c13)N2
- IC50 (L1210 [1]): 450 nM

SMILES: CCN(CC)CCN1Nc2c3cc(OCc4ccccc4)ccc3nc3c([N+](=O)[O-])ccc1c23.CS(=O)(=O)O
- T/C (Mus musculus [6]): 200%
- IC50 (L1210 [1]): 27 nM

SMILES: CCN(CC)CCN1Nc2c3cc(OC)c(Cl)cc3nc3c([N+](=O)[O-])ccc1c23.CS(=O)(=O)O
- T/C (Mus musculus [3]): 112%
- IC50 (L1210 [1]): 270 nM

SMILES: CCCC(=O)Oc1ccc2c(c1)-c1nn(CCN(CC)CC)c3ccc([N+](=O)[O-])c(c13)N2.CS(=O)(=O)O
- Activity (Mus musculus [10]): 1
- IC50 (L1210 [1]): 4.3 nM

SMILES: COc1ccc2c(c1Cl)-c1nn(CCCN(C)C)c3ccc([N+](=O)[O-])c(c13)N2.CS(=O)(=O)O
- T/C (Mus musculus [11]): 221%
- Activity (Mus musculus [10]): 1
- IC50 (L1210 [1]): 100 nM

SMILES: CN(C)CCCN1Nc2c3ccc(O)cc3nc3c([N+](=O)[O-])ccc1c23.Cl
- T/C (Mus musculus [6]): 140%
- IC50 (L1210 [1]): 6700 nM

SMILES: CCOc1ccc2c(c1)-c1nn(CCCN(C)C)c3ccc([N+](=O)[O-])c(c13)N2.CS(=O)(=O)O
- IC50 (L1210 [1]): 220 nM
- T/C (Mus musculus [2]): 236%

SMILES: CN(C)CCCN1Nc2c3ccccc3nc3c([N+](=O)[O-])ccc1c23.CS(=O)(=O)O
- Activity (Mus musculus [9]): 1
- IC50 (L1210 [1]): 190 nM
- T/C (Mus musculus [2]): 214%

SMILES: COc1ccc2c(c1)-c1nn(CCO)c3ccc([N+](=O)[O-])c(c13)N2
- ID50 (L1210 [12]): inactive

SMILES: CCN(CC)CCOc1ccc2c(c1)-c1nn(CCN(CC)CC)c3ccc([N+](=O)[O-])c(c13)N2.CS(=O)(=O)O
- T/C (Mus musculus [6]): 118%
- IC50 (L1210 [1]): 500 nM

SMILES: CCN(CC)CCN1Nc2c3cc(OC)cc(OC)c3nc3c([N+](=O)[O-])ccc1c23.CS(=O)(=O)O
- T/C (Mus musculus [6]): 88%
- IC50 (L1210 [1]): 760 nM

SMILES: CCN(CC)CCN1Nc2c3ccc(O)cc3nc3c([N+](=O)[O-])ccc1c23.CS(=O)(=O)O
- T/C (Mus musculus [3]): 130%
- IC50 (L1210 [1]): 83 nM

SMILES: COc1ccc2c(c1)-c1nn(CCN3CCCC3)c3ccc([N+](=O)[O-])c(c13)N2.CS(=O)(=O)O
- T/C (Mus musculus [3]): 211%
- IC50 (L1210 [1]): 160 nM

SMILES: C=CCOc1ccc2nc3c([N+](=O)[O-])ccc4c3c(c2c1)NN4CCCN(C)C.CS(=O)(=O)O
- IC50 (L1210 [1]): 2200 nM
- T/C (Mus musculus [2]): 221%

SMILES: CC(=O)Oc1ccc2nc3c([N+](=O)[O-])ccc4c3c(c2c1)NN4CCCN(C)C.CS(=O)(=O)O
- Activity (Mus musculus [4]): 2
- T/C (Mus musculus [5]): 252%
- IC50 (L1210 [1]): 1.9 nM

SMILES: Cl.O=[N+]([O-])c1ccc2c3c(c4ccccc4nc13)NN2CCNCCO
- T/C (Mus musculus [3]): 235%
- IC50 (L1210 [1]): 220 nM

SMILES: CCN(CC)CCN1Nc2c3cc(O)c(Cl)cc3nc3c([N+](=O)[O-])ccc1c23.CS(=O)(=O)O
- T/C (Mus musculus [6]): 125%
- IC50 (L1210 [1]): 150 nM

SMILES: CCOc1ccc2c(c1)-c1nn(CCN(CC)CC)c3ccc([N+](=O)[O-])c(c13)N2.CS(=O)(=O)O
- IC50 (L1210 [1]): 790 nM
- T/C (Mus musculus [2]): 220%

SMILES: CCCOc1ccc2c(c1)-c1nn(CCN(CC)CC)c3ccc([N+](=O)[O-])c(c13)N2.CS(=O)(=O)O
- T/C (Mus musculus [3]): 273%
- Activity (Mus musculus [13]): 2
- IC50 (L1210 [1]): 460 nM

SMILES: CC(=O)Oc1ccc2nc3c([N+](=O)[O-])ccc4c3c(c2c1)NN4CCN(C)C.CS(=O)(=O)O
- Activity (Mus musculus [14]): 3
- T/C (Mus musculus [5]): 265%
- IC50 (L1210 [1]): 1.2 nM

SMILES: COc1ccc2c(c1)-c1nn(CCCN(C)C)c3ccc([N+](=O)[O-])c(c13)N2.CS(=O)(=O)O
- Activity (Mus musculus [13]): 2
- Ratio [7]: 0.33

SMILES: CS(=O)(=O)O.O=[N+]([O-])c1ccc2c3c(nn2CCN2CCCC2)-c2cc(O)ccc2Nc13
- T/C (Mus musculus [5]): 250%
- IC50 (L1210 [1]): 3 nM

SMILES: CCN(CC)CCN1Nc2c3cc4c(cc3nc3c([N+](=O)[O-])ccc1c23)OCO4.CS(=O)(=O)O
- T/C (Mus musculus [6]): 173%
- IC50 (L1210 [1]): 160 nM

SMILES: CN(C)CCCN1Nc2c3cc(O)ccc3nc3c([N+](=O)[O-])ccc1c23.CS(=O)(=O)O
- IC50 (HCT-8): 12 nM
- Activity (Mus musculus [14]): 3
- T/C (Mus musculus [5]): 270%
- Ratio [7]: 6.7
- IC50 (L1210 [1]): 1.8 nM

SMILES: CCCCOc1ccc2c(c1)-c1nn(CCN(CC)CC)c3ccc([N+](=O)[O-])c(c13)N2.CS(=O)(=O)O
- IC50 (L1210 [1]): 12 nM
- T/C (Mus musculus [2]): 209%

SMILES: CCN(CC)CCN1Nc2c3cc(OC)c(OC)cc3nc3c([N+](=O)[O-])ccc1c23.CS(=O)(=O)O
- T/C (Mus musculus [8]): 126%
- IC50 (L1210 [1]): 1100 nM

SMILES: CN(C)CCN1Nc2c3cc(OC(=O)C(C)(C)C)ccc3nc3c([N+](=O)[O-])ccc1c23.CS(=O)(=O)O
- Activity (Mus musculus [4]): 2
- T/C (Mus musculus [5]): 236%
- IC50 (L1210 [1]): 2.9 nM

SMILES: CCN(CC)CCN1Nc2c3ccc(OCc4ccccc4)cc3nc3c([N+](=O)[O-])ccc1c23.CS(=O)(=O)O
- IC50 (L1210 [1]): 180 nM
- T/C (Mus musculus [2]): 87%

SMILES: CCN(CC)CCN1Nc2c3cccc(OC)c3nc3c([N+](=O)[O-])ccc1c23.CS(=O)(=O)O
- T/C (Mus musculus [8]): 111%
- IC50 (L1210 [1]): 640 nM

SMILES: CCN(CC)CCCN1Nc2c3cc(OC)ccc3nc3c([N+](=O)[O-])ccc1c23.CS(=O)(=O)O
- T/C (Mus musculus [3]): 210%
- IC50 (L1210 [1]): 1300 nM

SMILES: CCN(CC)CCN1Nc2c3ccccc3nc3c([N+](=O)[O-])ccc1c23.CS(=O)(=O)O
- T/C (Mus musculus [11]): 165%
- IC50 (L1210 [1]): 190 nM

SMILES: COc1cc(OC)c2c(c1)-c1nn(CCN(C)C)c3ccc([N+](=O)[O-])c(c13)N2
- IC50 (L1210 [1]): 210 nM
